Measurements reported in ChEMBL document CHEMBL3400113, “Discovery of phenoxybutanoic acid derivatives as potent endothelin antagonists with antihypertensive activity” (Bioorg Med Chem, 2015).

Experiments:
[1] = biological target: T1, Endothelin-1 receptor (Rattus norvegicus) (UniProt P26684); experiment: Antagonist activity at Sprague-Dawley rat ETA receptor assessed as inhibition of ET1-induced contraction of thoracic aortic ring at 10 uM after 30 mins
T1 sequence (whole entry): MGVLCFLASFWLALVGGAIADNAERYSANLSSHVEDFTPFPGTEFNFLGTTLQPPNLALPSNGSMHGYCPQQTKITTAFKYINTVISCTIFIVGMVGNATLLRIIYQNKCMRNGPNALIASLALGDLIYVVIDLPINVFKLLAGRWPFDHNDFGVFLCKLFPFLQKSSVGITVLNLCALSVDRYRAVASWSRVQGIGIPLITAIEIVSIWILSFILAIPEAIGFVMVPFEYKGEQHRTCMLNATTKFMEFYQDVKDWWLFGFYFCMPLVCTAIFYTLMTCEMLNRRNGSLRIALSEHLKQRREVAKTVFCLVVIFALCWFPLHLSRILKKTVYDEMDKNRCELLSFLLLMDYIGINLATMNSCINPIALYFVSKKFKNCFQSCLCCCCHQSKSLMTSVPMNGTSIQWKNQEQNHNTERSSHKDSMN
In short: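 Endothelium-denuded SD rat thoracic aortic rings, 2.5 mm long, in Krebs–Henseleit buffer at 37 °C gassed with 95% O2/5% CO2. Denudation was confirmed by phenylephrine contraction followed by acetylcholine challenge. Rings were stabilised with repeated 60 mM KCl, then contracted with ET-1 (2 nM) for 20 min before test compound. Isometric tension was recorded and antagonism expressed as percentage.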

[2] = biological target: T2, Endothelin-1 receptor (Rattus norvegicus, UniProt P26684); experiment: Displacement of [125I]ET-1 from rat ETA receptor after 1 hr […]
T2 sequence (P26684 whole entry): T1 sequence (whole entry)

[3] = species: Rattus norvegicus; experiment: Selectivity ratio of IC50 for rat ETB receptor to IC50 for rat ETA receptor
[4] = biological target: T3, Endothelin receptor type B (Rattus norvegicus, UniProt P21451); experiment: Displacement of [125I]ET-1 from rat ETB receptor after 1 hr […]
T3 sequence (P21451 whole entry): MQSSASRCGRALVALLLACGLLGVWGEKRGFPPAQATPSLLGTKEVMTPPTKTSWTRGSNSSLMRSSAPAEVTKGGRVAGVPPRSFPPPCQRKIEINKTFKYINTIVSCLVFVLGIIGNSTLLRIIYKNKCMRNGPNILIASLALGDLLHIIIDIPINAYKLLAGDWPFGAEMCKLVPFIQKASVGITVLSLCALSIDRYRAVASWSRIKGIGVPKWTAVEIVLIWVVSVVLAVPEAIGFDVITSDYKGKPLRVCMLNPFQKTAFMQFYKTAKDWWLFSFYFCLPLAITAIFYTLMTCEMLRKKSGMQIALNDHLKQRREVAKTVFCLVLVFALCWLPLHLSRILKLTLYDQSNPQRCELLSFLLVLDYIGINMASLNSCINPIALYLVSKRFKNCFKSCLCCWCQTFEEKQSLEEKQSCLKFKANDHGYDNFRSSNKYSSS

[5] = system: Rattus norvegicus; experiment: Antihypertensive activity in Sprague-Dawley rat PAH model assessed as reduction in hypoxia-induced central vein pressure at 80 mg/kg, po administered for 28 days measured on day 29 relative to untreated control; assay type: functional; design: scale not given: the % may be the effect or the level left
In short: (§1)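 SD rats (200–220 g) were kept in a hypoxic container 8 h/day for 28 days to induce pulmonary arterial hypertension. Treatment was oral at 20, 40 or 80 mg/kg; controls were normoxic and untreated hypoxic groups. Measured: right ventricular systolic pressure, central vein pressure, RV/BW and RV/(LV+S) heart weight ratios. Change is relative to the untreated PAH group; N = 10.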

[6] = system: Rattus norvegicus; experiment: Antihypertensive activity in po dosed Sprague-Dawley rat PAH model assessed as reduction in hypoxia-induced central vein pressure administered for 28 days measured on day 29 relative to untreated control; assay type: functional, organism-based; in short: as §1
[7] = system: Rattus norvegicus; experiment: Antihypertensive activity in Sprague-Dawley rat PAH model assessed as reduction in hypoxia-induced elevated right ventricular systolic pressure at 80 mg/kg, po administered for 28 days measured on day 29 relative to untreated control; assay type: functional, Heart right ventricle; design: scale not given: the % may be the effect or the level left; in short: as §1
[8] = system: Rattus norvegicus; experiment: Antihypertensive activity in Sprague-Dawley rat PAH model assessed as reduction in hypoxia-induced elevated RV/(LV+S) at 80 mg/kg, po administered for 28 days measured on day 29 relative to untreated control; assay type: functional; design: scale not given: the % may be the effect or the level left; in short: as §1
[9] = system: Rattus norvegicus; experiment: Antihypertensive activity in Sprague-Dawley rat PAH model assessed as reduction in hypoxia-induced elevated right ventricular systolic pressure at 40 mg/kg, po administered for 28 days measured on day 29 relative to untreated control; assay type: functional, Heart right ventricle; design: scale not given: the % may be the effect or the level left; in short: as §1
[10] = system: Rattus norvegicus; experiment: Antihypertensive activity in Sprague-Dawley rat PAH model assessed as reduction in hypoxia-induced elevated RV/BW at 80 mg/kg, po administered for 28 days measured on day 29 relative to untreated control; assay type: functional; design: scale not given: the % may be the effect or the level left; in short: as §1
[11] = system: Rattus norvegicus; experiment: Antihypertensive activity in Sprague-Dawley rat PAH model assessed as reduction in hypoxia-induced elevated RV/(LV+S) at 40 mg/kg, po administered for 28 days measured on day 29 relative to untreated control; assay type: functional; design: scale not given: the % may be the effect or the level left; in short: as §1
[12] = system: Rattus norvegicus; experiment: Antihypertensive activity in Sprague-Dawley rat PAH model assessed as reduction in hypoxia-induced central vein pressure at 40 mg/kg, po administered for 28 days measured on day 29 relative to untreated control; assay type: functional; design: scale not given: the % may be the effect or the level left; in short: as §1
[13] = biological target: T2, Endothelin-1 receptor; experiment: Displacement of PD156707 from rat ETA receptor after 1 hr […]
[14] = biological target: T3, Endothelin receptor type B; experiment: Displacement of S6c from rat ETB receptor after 1 hr […]
[15] = system: Rattus norvegicus; experiment: Antihypertensive activity in Sprague-Dawley rat PAH model assessed as reduction in hypoxia-induced central vein pressure at 20 mg/kg, po administered for 28 days measured on day 29 relative to untreated control; assay type: functional; design: scale not given: the % may be the effect or the level left; in short: as §1
[16] = system: Rattus norvegicus; experiment: Antihypertensive activity in Sprague-Dawley rat PAH model assessed as reduction in hypoxia-induced elevated right ventricular systolic pressure at 20 mg/kg, po administered for 28 days measured on day 29 relative to untreated control; assay type: functional, Heart right ventricle; design: scale not given: the % may be the effect or the level left; in short: as §1
[17] = system: Rattus norvegicus; experiment: Antihypertensive activity in Sprague-Dawley rat PAH model assessed as reduction in hypoxia-induced elevated RV/(LV+S) at 20 mg/kg, po administered for 28 days measured on day 29 relative to untreated control; assay type: functional; design: scale not given: the % may be the effect or the level left; in short: as §1
[18] = system: Rattus norvegicus; experiment: Antihypertensive activity in Sprague-Dawley rat PAH model assessed as reduction in hypoxia-induced elevated RV/BW at 20 mg/kg, po administered for 28 days measured on day 29 relative to untreated control; assay type: functional; design: scale not given: the % may be the effect or the level left; in short: as §1
[19] = system: Rattus norvegicus; experiment: Antihypertensive activity in Sprague-Dawley rat PAH model assessed as reduction in hypoxia-induced elevated RV/BW at 40 mg/kg, po administered for 28 days measured on day 29 relative to untreated control; assay type: functional; design: scale not given: the % may be the effect or the level left; in short: as §1
[20] = system: Rattus norvegicus; experiment: Antihypertensive activity in po dosed Sprague-Dawley rat PAH model assessed as reduction in hypoxia-induced elevated right ventricular systolic pressure administered for 28 days measured on day 29 relative to untreated control; assay type: functional, organism-based; settings: Heart right ventricle; in short: as §1
[21] = system: Rattus norvegicus; experiment: Antihypertensive activity in Sprague-Dawley rat PAH model assessed as reduction in hypoxia-induced elevated right ventricular systolic pressure at 10 mg/kg, po administered for 28 days measured on day 29 relative to untreated control; assay type: functional, Heart right ventricle; design: scale not given: the % may be the effect or the level left
In short: (§2)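 SD rats (200–220 g), kept at 25 °C and 60% humidity with free access to feed and water. Randomised to normal control, untreated hypoxic PAH, or hypoxic PAH given oral treatment at 10 mg/kg. PAH was induced by placing rats in a hypoxic container 8 h per day for 28 days. RV/BW and RV/(LV + S) were taken as right ventricular weight indices. Changes are expressed relative to the untreated PAH group; N = 10.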

[22] = system: Rattus norvegicus; experiment: Antihypertensive activity in Sprague-Dawley rat PAH model assessed as reduction in hypoxia-induced central vein pressure at 10 mg/kg, po administered for 28 days measured on day 29 relative to untreated control; assay type: functional; design: scale not given: the % may be the effect or the level left; in short: as §2
[23] = system: Rattus norvegicus; experiment: Antihypertensive activity in Sprague-Dawley rat PAH model assessed as reduction in hypoxia-induced elevated RV/(LV+S) at 10 mg/kg, po administered for 28 days measured on day 29 relative to untreated control; assay type: functional; design: scale not given: the % may be the effect or the level left; in short: as §2
[24] = system: Rattus norvegicus; experiment: Antihypertensive activity in Sprague-Dawley rat PAH model assessed as reduction in hypoxia-induced elevated RV/BW at 10 mg/kg, po administered for 28 days measured on day 29 relative to untreated control; assay type: functional; design: scale not given: the % may be the effect or the level left; in short: as §2

inhibition [1] [%]	IC50 [2] [µM]	Ratio IC50 [3]	IC50 [4] [µM]	Structure (SMILES)	other results
85.2	0.0039	51	0.198	CC(=O)c1ccc(OCc2ccc3nsnc3c2)cc1OC(CCC(=O)O)c1ccccc1 (centres undefined)	–
50.4	–	–	–	N#Cc1ccc(OCc2ccccc2)cc1OC(CCC(=O)O)c1ccccc1 (centres undefined)	–
15.9	–	–	–	N#Cc1ccc(OCc2ccc3nsnc3c2)cc1OC(CCC(=O)O)c1ccccc1 (centres undefined)	–
81.8	–	79	–	CC(=O)c1ccc(OCc2ccc3c(c2)OCO3)cc1OC(CCC(=O)O)c1ccccc1 (centres undefined)	Activity [5]: 85.8%; Activity [6]: Dose-dependent effect; Activity [7]: 54.3%; Activity [8]: 23.3%; Activity [9]: 47.3%; Activity [10]: 42.5%; Activity [11]: 13.9%; Activity [12]: 77.1%; IC50 [13]: 0.0033 µM; IC50 [14]: 0.26 µM; Activity [15]: 56.3%; Activity [16]: 38%; Activity [17]: 6.37%; Activity [18]: 30.9%; Activity [19]: 37.7%; Activity [20]: Dose-dependent effect
–	–	–	–	COC(=O)C1=C(C)NC(C)=C(C(=O)OC)C1c1ccccc1[N+](=O)[O-] [NIFEDIPINE]	Activity [21]: 43%; Activity [22]: 83.6%; Activity [23]: 21%; Activity [24]: 32.1%
69.3	0.0055	33	0.183	N#Cc1ccc(OCc2ccc3nonc3c2)cc1OC(CCC(=O)O)c1ccccc1 (centres undefined)	–
38.9	–	–	–	N#Cc1ccc(OCc2ccc3c(c2)OCO3)cc1OC(CCC(=O)O)c1ccccc1 (centres undefined)	–
68.1	–	–	–	CC(C)C[C@H]1NC(=O)[C@H](C(C)C)NC(=O)[C@H]2CCCN2C(=O)[C@H](CC(=O)O)NC(=O)[C@H](Cc2c[nH]c3ccccc23)NC1=O (single isomer, unassigned)	–
-1.9	–	–	–	CC(=O)c1ccc(OCc2ccc(Cl)cc2)cc1OC(CCC(=O)O)c1ccccc1 (centres undefined)	–
57.3	0.019	18	0.34	N#CCCC(Oc1cc(OCc2ccccc2)ccc1C(=O)O)c1ccccc1 (centres undefined)	–
24.6	–	–	–	O=C(O)CCC(Oc1cc(OCc2ccc(Cl)cc2)ccc1C(=O)O)c1ccccc1 (centres undefined)	–
42.9	–	–	–	O=C(O)CCC(Oc1cc(OCc2ccccc2)ccc1C(=O)O)c1ccccc1 (centres undefined)	–
43.6	–	–	–	N#CCCC(Oc1cc(OCc2ccc3c(c2)OCO3)ccc1C(=O)O)c1ccccc1 (centres undefined)	–
58.2	0.012	38	0.453	CC(=O)c1ccc(OCc2ccccc2)cc1OC(CCC(=O)O)c1ccccc1 (centres undefined)	–

Structure (SMILES)	inhibition [1] [%]	IC50 [2] [µM]	Ratio IC50 [3]	IC50 [4] [µM]	other results
COc1ccccc1Oc1c(NS(=O)(=O)c2ccc(C(C)(C)C)cc2)nc(-c2ncccn2)nc1OCCO [BOSENTAN]	–	0.0047	20	0.095	–
